Bioassay records deposited in PubChem by The Scripps Research Institute Molecular Screening Center.
OXTR potentiate: human OXTR potentiation; CHO-OTR cells, Fluo-8 calcium fluorescence, potentiator mode; 0% = oxytocin EC15, 100% = EC100; activation, % at 3 µM; 320,000 compounds, 0.061% hits; P30559;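 active = activation above that plate's cutoff, the mean activation of tested compounds plus 3 SD, cut at about 6.6% in these data, passing the limit was not always enough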;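 also: 100% uses oxytocin at 75 nM as the full agonist control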
Target sequence (P30559 whole entry, looked up): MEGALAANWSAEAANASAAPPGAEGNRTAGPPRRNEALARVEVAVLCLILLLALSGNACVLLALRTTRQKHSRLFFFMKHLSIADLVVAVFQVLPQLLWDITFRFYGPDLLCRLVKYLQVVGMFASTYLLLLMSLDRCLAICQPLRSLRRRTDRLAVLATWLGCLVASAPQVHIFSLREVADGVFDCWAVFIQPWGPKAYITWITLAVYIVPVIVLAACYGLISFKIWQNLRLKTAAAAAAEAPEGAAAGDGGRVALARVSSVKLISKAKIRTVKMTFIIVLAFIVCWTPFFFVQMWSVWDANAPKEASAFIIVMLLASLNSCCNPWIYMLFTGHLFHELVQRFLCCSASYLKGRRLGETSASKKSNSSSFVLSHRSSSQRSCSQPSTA
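System: human OTR in CHO cells / Also added: sub-maximal oxytocin, roughly EC15 / Control set: EC15 oxytocin low, 75 nM oxytocin high / Schedule: 6 min compound pre-incubation at room temperature, 100 s kinetic read / Compound: single-point 3.0 µM / Replication: singlicate / Technique: Fluo-8 calcium dye fluorescence / Read-out basis: % activation of max/min ratio relative to oxytocin controls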
V1R ag counter: counter-screen for oxytocin receptor agonists: human V1a receptor agonists; P37288; CHO-V1R cells, Fluo-8 calcium fluorescence, agonist mode; 0% DMSO, 100% 3 nM vasopressin; activation, % at 3 µM; 320,000 compounds, 0.25% hits;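 active = activation above the mean activation of all tested compounds plus 3 SD, per screening run, cut at about 20% in these data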;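 also: signal is peak over basal fluorescence ratio across a 100 second FLIPR read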
TAAR1 agonist: human TAAR1 agonism. Q96RJ0. CHO RD-HGA16 TAAR1, Fluo-8 calcium fluorescence; vehicle wells 0%, saturating PEA agonist 100%. 360,000 compounds, 0.99% hits. activation, % at 3 µM;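 active = activation above the mean activation of all test compounds in the run plus 3 SD, cut at about 38% in these data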
Target sequence (Q96RJ0 whole entry, looked up): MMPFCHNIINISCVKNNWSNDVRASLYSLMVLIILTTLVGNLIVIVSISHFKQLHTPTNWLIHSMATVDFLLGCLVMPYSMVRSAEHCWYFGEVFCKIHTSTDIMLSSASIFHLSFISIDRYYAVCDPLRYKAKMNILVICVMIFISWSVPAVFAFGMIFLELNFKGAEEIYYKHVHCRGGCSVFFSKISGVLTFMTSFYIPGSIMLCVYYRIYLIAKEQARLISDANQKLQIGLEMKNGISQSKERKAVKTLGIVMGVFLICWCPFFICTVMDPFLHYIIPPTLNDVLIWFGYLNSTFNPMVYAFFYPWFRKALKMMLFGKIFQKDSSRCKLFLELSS
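Test system: RD-HGA16 (CHO) cells co-expressing Gα16 and hTAAR1 / Benchmarks: DMSO vehicle as 0%, PEA at EC100 as 100% / Repeats: no replicates (n 1) / Measure: % activation from peak over basal fluorescence ratio, DMSO-to-PEA scaled / Timing: 17-24 h plating, Fluo-8 75 min 37 °C, 30 min RT / Technique: kinetic Fluo-8 calcium fluorescence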
TAAR1 antagonist: human TAAR1 antagonism; AID 624466; CHO RD-HGA16 TAAR1, Fluo-8 calcium fluorescence, antagonist; Q96RJ0; 360,000 compounds, 1.5% hits; inhibition, % at 3 µM;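 active = inhibition above a per-plate cutoff, the mean inhibition of test compounds on that plate plus 3 SD, cut at about 49% in these data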;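 also: 0% = DMSO plus EC80 beta-PEA response and 100% = DMSO alone without agonist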
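Material: CHO RD-HGA16 cells bearing hTAAR1; compound dosing: one-point dosing, 3 µM nominal final; schedule: dye loading 75 min at 37 °C, then 30 min room temperature; measured by: calcium fluorescence with Fluo-8; control set: vehicle and agonist controls; replication: n of 1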
OXTR agonist: human OXTR agonism. P30559. CHO-OTR cells, Fluo-8 calcium fluorescence; normalized: DMSO 0%, oxytocin 100%. activation, % at 3 µM. 320,000 compounds, 0.32% hits. AID 2435;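 active = activation above the mean of all tested compounds plus 3 SD, cutoff set per screening run, cut at about 20% in these data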;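 also: peak over basal fluorescence ratio from a 100 s FLIPR kinetic read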
TAAR1 ag confirm: confirmation of human TAAR1 agonists. shares compounds with TAAR1 agonist. CHO RD-HGA16 TAAR1, Fluo-8 calcium fluorescence; scaled: DMSO 0%, maximal phenethylamine 100%. 2,400 compounds, 82% hits. activation, % at 3 µM;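 active = activation above a cutoff set at the run's mean compound activation plus 3 SD, cut at about 39% in these data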
Ga16 ag counter: nonselective agonism, TAAR1 counter-screen. shares compounds with TAAR1 agonist. CHO-Ga16 parental, Fluo-8 calcium fluorescence; normalized to maximal ATP response, DMSO zero. activation, % at 3 µM. 2,400 compounds, 50% hits. AID 651787;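 active = activation above the run cutoff, the mean activation over all tested wells plus 3 SD, cut at about 12% in these data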;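 also: 0% = DMSO wells and 100% = maximal ATP response on the peak over basal ratio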
TAAR1 desensitize: human TAAR1 agonist that also desensitizes the receptor; shares compounds with TAAR1 agonist; CHO RD-HGA16 hTAAR1, Fluo-8 calcium, beta-PEA response inhibition; inhibition, % at 3 µM; 2,400 compounds, 46% hits;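 active = inhibition above the run cutoff, the mean inhibition of all test compounds plus 3 SD, cut at about 49% in these data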;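 also: beta-PEA stimulus applied at its EC80; loss of beta-PEA calcium signal after compound pretreatment read as receptor desensitization; 0% = DMSO with beta-PEA at EC80 and 100% = DMSO alone without agonist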
Ga16 antag count: counter-screen for TAAR1 agonists: nonselective Ga16 antagonists; shares compounds with TAAR1 agonist; CHO-Ga16 ATP-induced calcium, Fluo-8 fluorescence; inhibition, % at 3 µM; 2,400 compounds, 39% hits; AID 651952;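 active = inhibition above the plate's mean compound inhibition plus 3 SD, computed per plate, cut at about 22% in these data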;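 also: 0% = EC80 ATP with DMSO and 100% = DMSO wells without ATP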
The depositor's hits bear a star; x = no result shown. Compounds with a hit are over-represented: about 2.3% of the library has one in this group of screens.

SMILES	OXTR potentiate	V1R ag counter	TAAR1 agonist	TAAR1 antagonist	OXTR agonist	TAAR1 ag confirm	Ga16 ag counter	TAAR1 desensitize	Ga16 antag count
COc1ccccc1CCn1cnc(-c2ccc(Cl)cc2)c1CC(C)C	x	x	52.8*	65.8*	x	84.4*	3.2	54.8*	19.3
Cc1ccc(S(=O)(=O)n2nc(OC(=O)c3c(F)cccc3Cl)cc2N)cc1	-6.1	3.1	59.6*	7.9	1.1	64.7*	26.6*	24.7	18.5
Cc1cc(C(=O)CN2C(=O)C(=O)N(Cc3ccco3)C2=O)c(C)n1CCc1ccc(F)cc1	-6.8	1.5	47.8*	7.0	1.8	87.7*	9.1	42.7	12.5
O=C(Nc1ccccc1)Nc1ccc(Nc2ccccc2)cc1	-6.0	3.9	20.9	14.9	3.6	x	x	x	x
C/C(=N\NC(=O)c1nnn(-c2nonc2N)c1-c1ccc2c(c1)OCO2)c1ccc(C)cc1	-7.7	3.6	124.9*	79.9*	5.0	126.6*	94.0*	83.3*	63.7*
CCC(C(=O)OC)n1cnc2c(nnn2-c2ccccc2)c1=O (centres undefined)	-2.1	1.1	1.1	-10.9	-0.5	x	x	x	x
COc1cc(-c2c(C#N)c(N)nc3c2c(C)nn3-c2ccc(C)c(C)c2)cc(OC)c1OC	-5.2	-0.3	1.5	3.5	-0.4	x	x	x	x
COc1ccc(NC(=O)COc2ccc(Br)cc2)c(OC)c1	-7.6	0.6	67.9*	66.8*	-2.5	42.9*	12.7*	28.7	-2.6
Nc1ccn([C@@H]2O[C@H](C(=O)N3CCN(C(=O)N4CCCCC4)CC3)[C@@H](O)[C@H]2O)c(=O)n1	x	x	1.3	-6.2	x	x	x	x	x
Oc1cc2c(c(Cl)c1O)CCNCC2c1ccccc1 (centres undefined)	-3.5	0.4	44.0*	-10.5	2.0	73.5*	2.9	57.3*	10.2
O=C(CSc1nccc(=O)[nH]1)N1CCc2ccccc2C1	0.1	2.5	x	x	1.2	x	1.0	x	6.5
O=[N+]([O-])c1cccc(NC(=S)N2CCc3ccccc3C2)c1	-2.6	2.8	55.1*	31.4	3.6	49.8*	6.4	21.0	15.8
Cc1c(C(=O)NCc2ccccc2)oc2ccc(S(=O)(=O)N3CCC4(CC3)OCCO4)cc12	-6.9	3.8	18.3	22.8	1.4	x	x	x	x
COc1ccc(S(=O)(=O)Cc2ccc(C(=O)N3CCc4ccccc4C3)o2)cc1	-3.9	0.0	61.1*	61.0*	-1.1	91.5*	23.1*	75.9*	12.0
Cc1cc(NC(=O)CSCC(=O)Nc2ccccc2N2CCCCC2)no1	-6.6	-1.1	-0.4	6.9	-1.2	x	x	x	x
CC(C)(O)C(O)COc1c2ccoc2cc2oc(=O)ccc12 (centres undefined)	-0.4	-0.3	2.2	-5.9	0.7	x	x	x	x
O=C(COC(=O)[C@H](Cc1ccccc1)NC(=O)c1ccco1)Nc1ccccc1	-4.1	0.6	6.0	-12.0	0.5	x	x	x	x
CCCn1c(NC(=O)C2COc3ccccc3O2)nc2ccccc21 (centres undefined)	-6.7	-0.7	50.9*	48.7*	-0.8	6.8	2.4	8.1	17.6
CC(C)NC(=S)NC(=O)c1ccc(Cl)cc1Cl	-4.2	-0.9	5.7	-30.1	-3.4	x	x	x	x
CC(C)Cc1ccc(C(C)C(=O)Nc2cccnc2)cc1 (centres undefined)	-26.3	43.0*	84.2*	63.4*	46.0*	126.0*	64.8*	78.6*	42.9*
CCc1nc2ccc(C(=O)NCCN3CCCC3)cn2c1N(C)Cc1ccc(OC)cc1	x	x	0.6	-19.6	x	x	x	x	x
CCN1C(N(C)CCc2cccs2)=N[C@@H](c2ccccc2)C(C(=O)OC)=C1C	-5.9	0.1	68.1*	17.7	1.3	73.9*	6.2	34.8	1.4
O=C(CCCN1CCC(O)(c2cccc(C(F)(F)F)c2)CC1)c1ccc(F)cc1	-5.0	2.1	15.3	13.6	6.5	x	x	x	x
Nc1nonc1-n1nnc(C(=O)N/N=C/c2ccc(Br)cc2)c1-c1ccc2c(c1)OCO2	-4.4	2.2	154.3*	93.1*	0.5	149.9*	112.2*	96.5*	81.2*
O=C(O)C1C=Cc2ccccc2N1C(=O)c1ccccc1 (stereo not drawn) (tested in a mixture with another compound)	x	x	3.7	0.6	x	x	x	x	x
SMILES	OXTR potentiate	V1R ag counter	TAAR1 agonist	TAAR1 antagonist	OXTR agonist	TAAR1 ag confirm	Ga16 ag counter	TAAR1 desensitize	Ga16 antag count
COc1ccccc1CNc1nc(NCc2ccccc2OC)c2sccc2n1	x	x	5.4	19.4	x	x	x	x	x
CC(=O)NNC(=S)NC(=O)C(c1ccccc1)c1ccccc1	-4.9	1.5	49.3*	18.8	2.0	28.1	19.6*	26.7	24.6*
CN(CCc1ccccc1)c1cc2c(c3c1ccn3C)C1CCC2C1 (centres undefined)	x	x	81.5*	38.8	x	52.0*	1.4	-5.7	3.8
COc1ccc(CC(=O)O/N=C(\N)Cc2cccc3ccccc23)cc1OC	-8.1	0.7	42.1*	25.3	-1.5	64.8*	2.4	45.0	19.5
Cc1cc(C(=O)OCC(=O)NC2CCCCC2)c(C)o1	5.1	0.5	1.1	5.9	-0.8	x	x	x	x
O=C(O)C1C2C=CC(C2)C1C(=O)NCCc1ccccc1 (centres undefined)	1.2	0.3	84.5*	91.8*	0.3	96.2*	2.0	94.3*	2.2
Cc1ccc(CC2(OCCN(C)C)CCC(C(C)(C)C)CC2)cc1 (centres undefined)	x	x	63.4*	23.2	x	85.1*	44.5*	75.4*	41.2*
COc1ccc(/C=N\NC(=O)c2ccccc2)cc1COc1ccc(F)cc1	-11.6	0.9	1.2	30.6	-0.5	x	x	x	x
O=C(NCCc1ccccc1)C(c1ccncc1)N(C(=O)c1csnn1)C1CC1 (centres undefined)	-19.5	-0.4	83.2*	49.3*	-0.7	90.8*	0.1	67.7*	0.9
c1ccc(CCNc2ncnc3nc[nH]c23)cc1	-13.6	5.3	71.0*	33.1	5.7	89.2*	9.3	82.4*	17.9
CCc1ccc(N(CC(=O)N2CCCCCC2)S(C)(=O)=O)cc1	-13.0	0.3	-0.7	-2.5	0.7	x	x	x	x
CCOC(=O)C1(CC2CCCCO2)CCN(Cc2cn[nH]c2-c2cccc(F)c2)CC1 (centres undefined)	-0.5	0.4	19.0	-9.2	3.5	x	x	x	x
Oc1ccc(C2CNCc3sccc32)cc1O (centres undefined)	-2.3	1.3	91.6*	78.2*	0.7	104.7*	6.3	94.6*	4.8
